Sampled rows, rich in hits. Any-hit rate of the full collection: about 3.7%.
KCNK3 inh: human KCNK3 channel inhibition, primary screen; CHO-KCNK3 thallium flux, FluxOR fluorescence; active compounds read low; B-score at 10 µM; actives 0.84% (n = 340,000); AID 602410;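 active means B-score under library mean minus 4 SD, starting fluorescence ratio at most library mean plus 5 SD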;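 further: more negative B-score means stronger inhibition of thallium flux through KCNK3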
Target sequence (O14649 whole entry, looked up): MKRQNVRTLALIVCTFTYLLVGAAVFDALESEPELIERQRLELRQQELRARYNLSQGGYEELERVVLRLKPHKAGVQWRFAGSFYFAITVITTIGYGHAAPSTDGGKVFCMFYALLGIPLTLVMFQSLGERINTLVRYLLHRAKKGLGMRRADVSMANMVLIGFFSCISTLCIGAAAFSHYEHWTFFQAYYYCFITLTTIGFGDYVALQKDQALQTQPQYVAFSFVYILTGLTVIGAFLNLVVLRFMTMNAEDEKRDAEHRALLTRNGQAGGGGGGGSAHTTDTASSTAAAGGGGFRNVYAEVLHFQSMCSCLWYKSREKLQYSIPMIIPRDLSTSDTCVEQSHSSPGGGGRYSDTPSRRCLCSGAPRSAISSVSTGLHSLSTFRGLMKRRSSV
Kir21 block: inhibitors of mouse Kir2.1 inward-rectifier potassium channel; HEK293-Kir2.1, FluxOR thallium flux fluorescence; active compounds read low; B-score at 10 µM; actives 0.85% (n = 310,000); AID 1672;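 active means fluorescence ratio B-score at or below minus 3 SD of library scores, with starting-brightness B-score within 2 SD, cut at about -4.2 in these data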;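 further: channel flux triggered by added potassium and thallium sulfate stimulus; B-score of peak minus minimum fluorescence over baseline after thallium stimulus; more negative B-score means stronger Kir2.1 block with less thallium influx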
KCNQ1 inh: human KCNQ1 channel inhibition. CHO-K1 KCNQ1, FluxOR thallium flux fluorescence; active compounds read high. B-score at 10 µM. P51787. actives 1.3% (n = 310,000);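 active means compounds whose thallium flux B-score, printed positive for inhibition, exceeds three library SD while starting fluorescence stays within three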;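 further: channel opened by potassium depolarization with thallium stimulus after 20 min compound exposure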
hERG protect: shields human hERG channel from block by proarrhythmic agents. Q12809. CHO-hERG, FluxOR thallium flux, dofetilide IC70 present. activation (rescue from dofetilide block), less the hit threshold, % at 10 µM. actives 0.51% (n = 310,000). AID 1511;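 active means activation above the mean of controls blocked by dofetilide plus 5 SD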;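 further: thallium influx through hERG after potassium depolarization seen as dye fluorescence rise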
KCNQ1 act: potentiators or activators of human KCNQ1 potassium channel | CHO-K1 KCNQ1, thallium flux FluxOR fluorescence; active compounds read high | B-score at 10 µM | actives 0.35% (n = 310,000);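 active means fluorescence ratio B-score, a plate-corrected score, at least three library SD, with initial intensity B-score within 5 SD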
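Medium – assay buffer, equal DMSO in all wells · Material – CHO-K1 cell line with stable KCNQ1 potassium channel expression · Signal – kinetic FluxOR thallium fluorescence, 10-s 1-Hz baseline, 110-s post-stimulus read · Compound – single concentration per compound, DMSO matched to controls · Schedule – 37 °C overnight plating, 90-min dark dye load, 20-min compound pretreatment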
KCNK9 inh: human KCNK9 channel inhibition. HEK293 KCNK9, FluxOR thallium flux fluorescence; active compounds read low. B-score at 10 µM. actives 1.2% (n = 310,000). AID 488922;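 active means ratio B-score over 3 SD below the library mean, with starting fluorescence within 5 SD of its mean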;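 further: negative B-score means less thallium flux so channel inhibition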
Target sequence (Q9NPC2 whole entry, looked up): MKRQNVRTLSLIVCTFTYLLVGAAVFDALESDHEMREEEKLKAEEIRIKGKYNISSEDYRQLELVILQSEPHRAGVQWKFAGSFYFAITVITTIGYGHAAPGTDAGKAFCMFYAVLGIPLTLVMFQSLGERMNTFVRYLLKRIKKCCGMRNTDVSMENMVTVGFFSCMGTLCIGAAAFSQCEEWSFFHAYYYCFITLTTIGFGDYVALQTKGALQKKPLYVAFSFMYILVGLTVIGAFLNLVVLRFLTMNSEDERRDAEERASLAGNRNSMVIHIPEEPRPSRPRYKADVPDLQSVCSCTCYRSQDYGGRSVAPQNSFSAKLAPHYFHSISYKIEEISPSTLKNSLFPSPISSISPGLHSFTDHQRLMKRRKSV
Numbers stand for hits; 0 = inactive; - = no result given; ! = a repeat was not active.

SMILES | KCNK3 inh | Kir21 block | KCNQ1 inh | hERG protect | KCNQ1 act | KCNK9 inh
CCn1c(=O)c(C(=O)NCCc2ccc(Cl)cc2)c(O)c2ccccc21 | 0 | 0 | 0 | 0 | 0 | 0
CC(=C/c1ccccc1)/C=N/N1CCN(Cc2ccc(C)cc2)CC1 | 0 | 0 | 0 | 0 | 0 | 0
O=C(O)c1nn(-c2ccccc2)c(-c2ccccc2)c1C(=O)c1ccccc1 | 0 | 0 | 0 | 0 | 0 | 0
CC1CC1c1ccc(/C=C(\C#N)C(=O)Nc2ccccc2Cl)o1 (stereo not drawn) | 0 | 0 | 0 | 0 | 0 | 0
CN(C)CCCn1cnc2c(c1=N)C(c1ccccc1)c1ccc3ccccc3c1O2 (stereo not drawn) | 0 | -7.25 | 0 | 0 | 0 | 0
C/C(=N\N)c1c(-c2ccccc2)c2cc(C)ccc2[nH]c1=O | 0 | 0 | 0 | 0 | 0 | 0
Cc1sc2ncnc(NCC(O)c3ccc([N+](=O)[O-])cc3)c2c1C (stereo not drawn) | 0 | 0 | 9 | 0 | 0 | 0
CC(=O)c1cccc(S(=O)(=O)NC2CCSc3ccccc32)c1 (stereo not drawn) | 0 | 0 | 0 | 0 | 0 | 0
O=c1[nH]c(C(Cl)(Cl)Cl)nc2ccc3ccccc3c12 | 0 | 0 | 0 | 5.1 | 25 | 0
CC(C)NCC(O)COc1cccc2[nH]ccc12 (stereo not drawn) | 0 | - | - | - | - | -
N/C(=N\OC(=O)c1ccc([N+](=O)[O-])cc1)c1cccnc1 | 0 | 0 | 0 | 0 | 0 | 0
CCCCCCNc1nc(NCc2ccco2)nc(OCC)n1 | 0 | 0 | 0 | 0 | 0 | -6.89
COc1ccc(C(=O)NNC(=O)C(=O)Nc2ccc(C)cc2)cc1 | 0 | 0 | 0 | 15.0 | 41 | 0
CCc1ccc2[nH]c(O)c(N=Nc3nc(-c4ccccc4)cs3)c2c1 | 0 | 0 | 0 | 7.2 | 10 | 0
CC(OC(=O)C1CC1)C(=O)Nc1cc(Cl)cc(Cl)c1 (stereo not drawn) | -8.7 | - | - | - | - | -
CCc1noc(C)c1C(=O)OCC(=O)N(C)c1c(N)n(Cc2ccccc2)c(=O)[nH]c1=O | 0 | 0 | 0 | 0 | 0 | 0
Cc1[nH]c(C)c(S(=O)(=O)N(Cc2ccccc2)C(C)C)c1C(=O)N1CCCC1 | 0 | 0 | 0 | 0 | 0 | 0
CCCOc1c(Br)cc(C2C3=C(CCCC3=O)N(C)C3=C2C(=O)CCC3)cc1OC | 0 | 0 | 0 | 0 | 0 | 0
O=C(NC(=S)Nc1cccc2c(O)cccc12)c1ccccc1[N+](=O)[O-] | 0 | 0 | 0 | 0 | 0 | 0
CCn1cc(C(=O)N2CCN(c3ccc(OC)cc3)CC2)c(=O)c2cc(S(=O)(=O)N3CCOCC3)ccc21 | 0 | 0 | 0 | 0 | 0 | 0
CN1CCN(c2ccc(NC(=O)c3ccc(Cl)cc3)cn2)CC1 | 0 | 0 | 0 | 7.8 | 0 | 0
CCOc1cccc(C(=O)Nc2ccc3[nH]ncc3c2)c1 | 0 | 0 | 0 | 4.9 | 0 | 0
CCn1c(=O)c(C(=O)NNS(=O)(=O)c2ccc(C)cc2)c(O)c2ccccc21 | 0 | 0 | 0 | 0 | 0 | 0
COc1ccc(CNC(=O)C2CCN(c3nc(-c4ccccc4)nc4c3CCC4)CC2)cc1 | 0 | 0 | 0 | 0 | 0 | 0
CCc1nnc(NC(=O)CCC2CCCCC2)s1 | 0 | 0 | 0 | 0 | 0 | 0
SMILES | KCNK3 inh | Kir21 block | KCNQ1 inh | hERG protect | KCNQ1 act | KCNK9 inh
C/C(=N\NC(=O)c1cc2ccccc2cc1O)c1ccccn1 | 0 | 0 | 0 | 0 | 7 | 0
Nc1cc2c(cc1[N+](=O)[O-])OCCOCCOCCO2 | 0 | 0 | 0 | 6.4 | 0 | 0
Cc1ccc(/C=C/C2=NN(Cc3ccccc3Cl)C(=O)CC2)cc1 | 0 | 0 | 11 | 0 | 0 | 0
COc1ccc(OC)c(S(=O)(=O)NCc2csc(-c3ccccc3)n2)c1 | 0 | -4.2 | 0 | 0 | 0 | 0
CCCCCC(=O)Nc1nc(C)c(-c2csc(Nc3cc(OC)ccc3OC)n2)s1 | 0 | 0 | 0 | 0 | 0 | -7.25
CSc1nc(N)nc2c1ncn2CC(=O)NCc1ccc2[nH]ccc2c1 | 0 | - | - | - | - | -
CN1CCCc2cc3c(C(F)(F)F)cc(=O)oc3nc21 | 0 | 0 | 11 | 0 | 0 | 0
Cc1cc(C)c(CN2CCN(C(=O)Cn3cnc4c(NCc5ccccc5)ncnc43)CC2)c(C)c1 | 0 | - | - | - | - | -
COC(=O)c1cc(NC(=O)c2cc(-c3ccc(Cl)cc3)oc2C(F)(F)F)ccc1N1CCOCC1 | 0 | 0 | 7 | 0 | 0 | 0
COc1ccccc1-n1c(=S)sc2c(=O)n(Cc3ccco3)c(SC)nc21 | 0 | 0 | 9 | 0 | 0 | 0
CC1CCCCC1NCC(=O)NCc1ccc(F)cc1 (stereo not drawn) | 0 | 0 | 0 | 4.7 | 0 | 0
Cc1[nH]n2c(=O)cc(C(C)(C)C)nc2c1-c1ccccc1 | 0 | 0 | 0 | 8.6 | 15 | 0
COc1ccccc1NC(=O)Nc1nc(CC(=O)Nc2ccc(OC)c(OC)c2)cs1 | 0 | 0 | 0 | 0 | 0 | 0
CCN(CCN(C)C)C(=O)C1CCN(S(=O)(=O)c2c(C)noc2/C=C/c2ccccc2F)CC1 | 0 | -5 | 0 | 0 | 0 | 0
COc1ccccc1CCN=C(N)NS(=O)(=O)c1ccc(C)c(C)c1 | 0 | 0 | 0 | 0 | 0 | 0
CN(C(=O)COC(=O)c1c2c(nc3ccccc13)CCCC2)c1c(N)n(Cc2ccccc2)c(=O)[nH]c1=O | 0 | 0 | 0 | 0 | 0 | 0
O=S(=O)(Nc1ccc(O)c2ccccc12)c1ccc(Br)cc1 | - | 0 | 0 | 30.1 | 0 | 0
CCOc1ccc(/C=N/NC(=O)c2ccc(F)cc2)cc1CN1CC2CC(C1)c1cccc(=O)n1C2 (stereo not drawn) | 0 | - | - | - | - | -
O=c1c(-c2ccccc2)c[nH]n1-c1cccc([N+](=O)[O-])c1 | 0 | 0 | 7 | 0 | 0 | 0
CCCn1c(=O)c(C(=O)NCc2ccncc2)c(O)c2ccccc21 | 0 | 0 | 0 | 0 | 0 | 0
COc1cc(C)c(C(C)C)cc1S(=O)(=O)NC1CC(C)(C)NC(C)(C)C1 | 0 | 0 | 0 | 5.7 | 0 | 0
O=C(N[C@H](Cc1ccc(Cl)cc1)C(=O)O)OCC1c2ccccc2-c2ccccc21 | 0 | 0 | 0 | 0 | 0 | 0
OCCNCc1cc(Br)ccc1OCc1ccc(Cl)cc1 | 0 | -4.95 | 0 | 0 | 0 | 0
O=C(COc1ccc(Br)cc1Br)NC(=S)N1CCCc2ccccc21 | 0 | 0 | 0 | 6.8 | 0 | 0
Cc1cccc(NCc2nc(SCC(=O)Nc3ccccc3)n[nH]2)c1 | 0 | 0 | 0 | 0 | 0 | 0
SMILES | KCNK3 inh | Kir21 block | KCNQ1 inh | hERG protect | KCNQ1 act | KCNK9 inh
COc1ccc(C(C[N+](=O)[O-])c2c(C)[nH]n(-c3ccccc3)c2=O)cc1 (stereo not drawn) | 0 | -8.7 | 7 | 0 | 0 | 0
Cc1ccccc1CSc1nccn1-c1ccccc1 | 0 | -4.4 | 0 | 0 | 0 | 0
Cc1sc(NC(=O)c2ccco2)c(C(=O)c2ccc(Cl)cc2)c1C | 0 | 0 | 0 | 0 | 0 | 0
CC(Sc1nc2ccccc2c(=O)n1C)C(=O)Nc1ccc2c(c1)OCCO2 (stereo not drawn) | 0 | - | - | - | - | -
CCCC(=O)Nc1ccc(Cl)c(-c2nc3ncccc3o2)c1 | 0 | 0 | 0 | 0 | 0 | -8
Cc1ccc(OCCn2c(C)c(/C=N/n3cnnc3)c3ccccc32)cc1 | 0 | 0 | 0 | 0 | 0 | 0

Screening results as filed in PubChem BioAssay.
